The list is not random: actives were taken first. Their share in the collection is about 2.3%.
TCR CD3 inh – blocks the human TCR-CD3 interaction. inhibition, % at 9.4 µM. TAMRA-labeled TCR probe fluorescence, biochemical. 0.37% of 360,000 active;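 also: recombinant mutant TCR 2C K166C tagged with TAMRA read by polarization; 0% = receptor in buffer alone and 100% = receptor with positive control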
pPAFAH inh – pPAFAH (human) enzyme inhibition. Q13093. inhibition, % at 3.39 µM. 1.5% of 330,000 active. recombinant pPAFAH, FP-rhodamine probe fluorescence polarization;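 active = inhibition above the mean inhibition across the screen plus 3 SD, cut at about 25% in these data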;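 also: inhibitors block binding of the rhodamine activity-based probe so polarization drops; 0% = enzyme with DMSO and 100% = wells lacking pPAFAH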
HTRA1 inhibitor – HTRA1 (human) protease inhibition | Q92743 | recombinant HTRA1, FP-rhodamine activity-based probe, fluorescence polarization | inhibition, % at 5.96 µM | 0.5% of 340,000 active | AID 504803; in the data active = inhibition above about 36%;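 also: 0% = enzyme with DMSO and 100% = wells lacking enzyme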
Target sequence (Q92743 whole entry, looked up): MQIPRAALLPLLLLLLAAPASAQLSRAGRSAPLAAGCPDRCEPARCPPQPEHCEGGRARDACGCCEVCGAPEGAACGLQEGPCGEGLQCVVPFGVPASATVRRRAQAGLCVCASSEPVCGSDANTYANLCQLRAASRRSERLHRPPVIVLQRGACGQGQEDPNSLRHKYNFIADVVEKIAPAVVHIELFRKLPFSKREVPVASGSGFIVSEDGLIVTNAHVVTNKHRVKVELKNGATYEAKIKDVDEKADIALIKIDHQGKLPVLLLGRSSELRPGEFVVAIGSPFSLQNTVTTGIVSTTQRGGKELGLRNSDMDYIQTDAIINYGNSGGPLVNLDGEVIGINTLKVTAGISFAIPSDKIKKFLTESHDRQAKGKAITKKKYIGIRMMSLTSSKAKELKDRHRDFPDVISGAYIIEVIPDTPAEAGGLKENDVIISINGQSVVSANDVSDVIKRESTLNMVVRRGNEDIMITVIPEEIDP
ABHD4 inh – ABHD4 (mouse) inhibition, primary FP screen; inhibition, % at 8.92 µM; 0.54% of 370,000 active; Q8VD66; purified mABHD4, FP-Rh probe fluorescence polarization; AID 720543;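 active = inhibition exceeding the mean over every tested compound plus 3 SD, cut at about 30% in these data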;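 also: 0% = plate median of compound wells and 100% = S159A mutant with DMSO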
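system = mouse ABHD4 enzyme, wild type | medium = HEPES pH 7.0, NaCl, Pluronic buffer | also added = FP-Rh probe | incubation = Enzyme–compound pre-incubation 45 min, then probe 60 min, both 25 °C | technique = fluorescence polarization, excitation 525 nm, emission 598 nm, BODIPY TMR filters | controls = S159A mutant high control, sample median low control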
SIAE inh – human SIAE inhibition, primary screen | Q9HAT2 | SIAE FP-Rh probe binding, fluorescence polarization | inhibition, % at 9.66 µM | 0.69% of 370,000 active;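 active = inhibition above a cutoff: mean of compounds within the control limits plus 3 SD of those, cut at about 17% in these data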;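 also: 0% = plate median of compound wells and 100% = probe without SIAE protein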
pPAFAH confirm – confirmation of human plasma PAF acetylhydrolase (pPAFAH) inhibitors | shares compounds with pPAFAH inh | recombinant pPAFAH, FP-Rh probe fluorescence polarization | inhibition, % at 3.39 µM | 72% of 2,300 active | AID 463230;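 active = mean inhibition of the triplicate above the hit cutoff set for the earlier primary screen, cut at about 25% in these data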;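 also: 0% = enzyme with DMSO and 100% = wells lacking pPAFAH enzyme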
HTRA1 conf – confirmation of human HTRA1 inhibitors; recombinant HTRA1, FP-rhodamine activity-based probe, fluorescence polarization; 66% of 1,600 active; shares compounds with HTRA1 inhibitor; inhibition, % at 5.96 µM;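 active = mean inhibition over three repeats above a set limit taken from the earlier primary screen, cut at about 37% in these data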;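 also: 0% = HTRA1 with DMSO and 100% = wells lacking HTRA1; inhibitors block probe binding so polarization drops and inhibition rises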
BSA TAMRA ctr – BSA probe counter-screen for TCR-CD3 inhibitors; shares compounds with TCR CD3 inh; TAMRA-labeled BSA probe fluorescence counterscreen; inhibition, % at 9.4 µM; 10% of 1,200 active; in the data active = inhibition above about 23%;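 also: 0% = buffer low control and 100% = reference high control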
TCR-CD3 conf – confirmation of human TCR-CD3 interaction inhibitors; shares compounds with TCR CD3 inh; TAMRA-labeled TCR probe fluorescence binding assay; inhibition, % at 9.4 µM; 48% of 1,200 active
ABHD4 confirm – confirmation of mouse ABHD4 inhibitors; shares compounds with ABHD4 inh; purified mABHD4, FP-Rh probe fluorescence polarization; inhibition, % at 8.92 µM; 55% of 1,800 active; AID 720658;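 active = mean inhibition across replicates above the hit cutoff set in the primary screen, cut at about 30% in these data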;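 also: 0% = wild-type ABHD4 with DMSO and 100% = catalytically dead S159A mutant with DMSO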
SIAE confirm – confirmation of human SIAE inhibitors. shares compounds with SIAE inh. SIAE FP-Rh activity-based probe, fluorescence polarization. inhibition, % at 9.66 µM. 13% of 2,300 active;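 active = mean inhibition of the replicates above the hit cutoff set in the primary screen, cut at about 17% in these data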;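 also: 0% = SIAE with DMSO and probe and 100% = probe without SIAE; inhibitors lower polarization as more probe stays unbound to SIAE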
* marks the source's active call; other numbers are inactive results; · = no result given. Rule as the data show it, unless noted: active = inhibition above about 19%; inactive = the rest.

SMILES | TCR CD3 inh | pPAFAH inh | HTRA1 inhibitor | ABHD4 inh | SIAE inh | pPAFAH confirm | HTRA1 conf | SIAE confirm | others
CCCCNC(=O)C1CCCN1C(=O)NCc1ccccc1OC (stereo not drawn) | · | · | · | 1 | -4 | · | · | ·
CC(=O)c1c(C)[nH]c(C(=O)NCc2ccc(F)cc2)c1C | 2 | 0 | -7 | 1 | 0 | · | · | ·
CCOC(=O)C1Nc2ccc(Br)cc2C2C=CCC12 (stereo not drawn) | -4 | 35* | 65* | 53* | 20* | 4 | 2 | 6 | ABHD4 confirm=52*
O=C(N/N=C/c1cc(Cl)c(O)c(Cl)c1)c1cc2c(ccc3ccccc32)o1 | 12 | 61* | 46* | 29 | 55* | 70* | 50* | 41*
COC(=O)[C@]12C[C@H](CC(=O)N3CCSCC3)C(=O)N(CCC3=CCCCC3)C1=C[C@H](C(C)C)O[C@@H]2C1CC1 | · | · | · | -5 | -2 | · | · | ·
O=C1NNC(c2ccccc2)=N/C1=C\c1ccccc1Cl | -5 | · | -16 | 3 | -2 | · | · | ·
CC(C)N(C(=O)[C@H]1C[C@H](CC(=O)NCc2ccco2)C(=O)N2CCc3c([nH]c4cc(-c5ccco5)ccc34)[C@]12C)C(C)C | -9 | 10 | 1 | -2 | 4 | · | · | ·
CCCCOCCCNC(=O)C[C@H]1C[C@@]2(C(=O)OC)C(=C[C@H](C(C)C)O[C@@H]2C2CC2)N(CCC2=CCCCC2)C1=O | · | · | · | -8 | -8 | · | · | ·
CCn1nc([N+](=O)[O-])c(C(C#N)c2nc3cc(C(F)(F)F)ccc3s2)c(Cl)c1=O (stereo not drawn) | 1 | 80* | 79* | 85* | 23* | 70* | 76* | 18* | ABHD4 confirm=101*
COc1cc(N=Nc2cccc(S(N)(=O)=O)c2)c2ccccc2c1N | 1 | 50* | 30 | -1 | 26* | 32* | · | -2
Cc1ccc(OCCC(=O)OCC(=O)NC2CCCC(C)C2C)cc1 (stereo not drawn) | -4 | 22 | -4 | 5 | 10 | · | · | ·
Cc1cc(NCc2ccccn2)n2nc(C)c(-c3ccc(Cl)cc3)c2n1 | 1 | 10 | 16 | 23 | 2 | · | · | ·
O=C(Nc1ccc(Br)c2ccccc12)c1ccc2ccccc2c1O | -2 | 36* | 19 | 18 | 26* | 52* | · | -5
Nc1ccc2c(c1)C/C(=C/c1ccco1)C2=O | 22* | 84* | 7 | 17 | 23* | 6 | · | -11 | BSA TAMRA ctr=1;TCR-CD3 conf=1
O=[N+]([O-])c1cccc(N/N=C/c2cccc(O)c2O)c1 | 7 | 60* | 60* | 36* | 23* | 66* | 74* | -6 | ABHD4 confirm=34*
COc1cccc(NC(=O)CSc2nnc(-c3ccco3)c(-c3ccco3)n2)c1 | 20* | 41* | 39* | 46* | 20* | 17 | -6 | 4 | ABHD4 confirm=25
O=C(Nc1cccc(F)c1)OC1CC2CC1[C@H]1CCCCN1[C@H]2Cc1ccccc1 (stereo partly drawn) | · | · | · | -8 | -4 | · | · | ·
Cc1cc(N/N=C/c2c[nH]c3ccccc23)c2ccccc2n1 | -2 | 3 | -4 | -2 | 14 | · | · | ·
O=C1NC(=Nc2ccc3ccccc3c2)S/C1=C/c1ccco1 | -4 | 55* | -6 | 6 | 32* | 22 | · | -3
Cn1cc(C2(C)CCOc3ccccc32)c2ccccc21 (stereo not drawn) | · | · | · | -6 | 2 | · | · | ·
CCS(=O)(=O)Nc1ccc2c(c1)C(=O)N(C)[C@@H]1CC[C@H](CC(=O)NCCOC)O[C@H]1CO2 | · | · | · | -1 | 6 | · | · | ·
Oc1nc(Nc2cccc(Cl)c2)sc1/C=C1\C=Nc2ccccc21 | -3 | 37* | -21 | -6 | 26* | 29* | · | -19
Cc1cc2nc3c(=O)[nH]c(=S)[nH]c3nc2cc1NC(=O)C(F)(F)F | 70* | 79* | 46* | 65* | 21* | 5 | 3 | 8 | BSA TAMRA ctr=-2;TCR-CD3 conf=9;ABHD4 confirm=18
COc1cc(CNC(=O)CCCC(=O)c2ccccc2)cc(OC)c1OC | -5 | 2 | 1 | 1 | 1 | · | · | ·
Cc1nc2ccc(F)cc2cc1C(=O)NCc1ccco1 | 10 | 1 | 2 | 2 | -8 | · | · | ·
SMILES | TCR CD3 inh | pPAFAH inh | HTRA1 inhibitor | ABHD4 inh | SIAE inh | pPAFAH confirm | HTRA1 conf | SIAE confirm | others
COc1ccc(Nc2nnc(SC(C(=O)Nc3ccc(OC)c(Cl)c3)c3ccccc3)s2)cc1 (stereo not drawn) | -10 | 35* | -40 | -11 | 20* | 17 | · | -3
O=C(c1cc(-c2ccco2)nc2ccccc12)N1CCN(Cc2ccccc2)CC1 | -6 | 11 | 8 | 3 | 5 | · | · | ·
CCCC(=Nc1ccc(N)cc1)C1=C(O)C(C(=O)OC)C(C)(C)CC1=O (stereo not drawn) | 67* | 40* | 61* | 79* | 35* | 5 | 59* | 10 | BSA TAMRA ctr=8;TCR-CD3 conf=8;ABHD4 confirm=14
O=C(O)CCCNc1cc(N2CCN(C(=O)c3ccco3)CC2)c2noc3c2c1C(=O)c1ccccc1-3 | 79* | 57* | 52* | 66* | 62* | 31* | 47* | 33* | ABHD4 confirm=43*
COC(=O)CCC(=O)OC1(C)C(=O)C2=CN(C(CO)CO)C(c3ccc(OC)cc3)=CC2=C(Br)C1=O (stereo not drawn) | 3 | 3 | · | 13 | 6 | · | · | ·
CCOc1ccc(N=Nc2c(=O)[nH]n3c(=O)c4c([nH]c23)CCCC4)cc1 | -6 | 7 | 2 | 8 | -1 | · | · | ·
O=C1NC[C@@H](CCCCN2C[C@H](Cc3ccccc3)N(CC3CCCCC3)C(=O)C2=O)N(CCc2ccccc2)C1=O | 1 | · | · | 5 | -4 | · | · | ·
O=C(Nc1cccc(-c2csc(Nc3ccc(Cl)cc3)n2)c1)c1cc([N+](=O)[O-])cc(C(F)(F)F)c1 | 8 | 41* | -4 | 5 | 29* | 21 | · | -16
CCCn1nc([N+](=O)[O-])c(C(C#N)c2nc3ccccc3o2)c(Cl)c1=O (stereo not drawn) | -1 | 69* | 69* | 80* | 22* | 58* | 83* | 5 | ABHD4 confirm=95*
Cc1ccsc1/C=N/N=C/c1sccc1C | 2 | -2 | -4 | 1 | -9 | · | · | ·
O=C1NC[C@@H](CCCCN2C[C@H](Cc3ccc(O)cc3)N(Cc3ccccc3)C(=O)C2=O)N(CC2CCCCC2)C1=O | 5 | · | · | -4 | -5 | · | · | ·
